Laboratory results reported in ChEMBL document CHEMBL1649441, “Potency and bactericidal activity of iclaprim against recent clinical gram-positive isolates” (2009).
Converted amounts (≈) assume the structure as drawn.

Key:
[1] = test system: Streptococcus sp. 'group B'; assay: Antibacterial activity against Beta-hemolytic Streptococcus group B assessed as inhibition of bacterial growth at 0.015 ug/ml by CLSI broth microdilution method; type: functional
Procedure, shortened: (§1)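 Clinical isolates from skin/soft tissue, bloodstream and respiratory specimens were tested by broth microdilution per CLSI M7-A7 and M100-S18, with quality controls. Values are the number of isolates inhibited at each concentration, or MIC / percent susceptible. Highest concentration tested was 8 µg/ml for iclaprim and trimethoprim-sulfamethoxazole, and 64 µg/ml for trimethoprim.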

Enterococcus faecalis [2] = assay: Antibacterial activity against Enterococcus faecalis assessed as inhibition of bacterial growth at >8 ug/ml by CLSI broth microdilution method; type: functional; procedure, shortened: as §1
[3] = test system: Streptococcus sp. 'group A'; assay: Antibacterial activity against Beta-hemolytic Streptococcus group A assessed as inhibition of bacterial growth at 1 ug/ml by CLSI broth microdilution method; type: functional; procedure, shortened: as §1
Enterococcus faecalis [4] = assay: Antibacterial activity against Enterococcus faecalis assessed as inhibition of bacterial growth at 0.03 ug/ml by CLSI broth microdilution method; type: functional; procedure, shortened: as §1
[5] = test system: Streptococcus sp. 'group A'; assay: Antibacterial activity against Beta-hemolytic Streptococcus group A assessed as inhibition of bacterial growth at 2 ug/ml by CLSI broth microdilution method; type: functional; procedure, shortened: as §1
Enterococcus faecium [6] = assay: Antibacterial activity against Enterococcus faecium assessed as inhibition of bacterial growth at <= 0.008 ug/ml by CLSI broth microdilution method; type: functional
Staphylococcus aureus [7] = assay: Antibacterial activity against Methicillin-sensitive Staphylococcus aureus assessed as inhibition of bacterial growth at […] by CLSI broth microdilution method; type: functional; parameters: Activity: scale not given: the % may be the effect or the level left; for INH: tested at 0.25 µg/mL
Staphylococcus aureus [8] = assay: Antibacterial activity against Methicillin-resistant Staphylococcus aureus assessed as inhibition of bacterial growth at 0.03 ug/ml by CLSI broth microdilution method; type: functional
Procedure, shortened: (§2)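 Recent clinical isolates from skin/soft tissue, bloodstream and respiratory specimens. Tested by broth microdilution per CLSI M7-A7 and M100-S18, with the appropriate quality controls. The thymidine content of the test medium was assessed to rule out artifactual inhibition.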

Enterococcus faecalis [9] = assay: Antibacterial activity against Enterococcus faecalis assessed as inhibition of bacterial growth at 8 ug/ml by CLSI broth microdilution method; type: functional; procedure, shortened: as §1
Staphylococcus aureus [10] = assay: Antibacterial activity against Methicillin-resistant Staphylococcus aureus by CLSI broth microdilution method; type: functional
[11] = test system: Streptococcus sp. 'group A'; assay: Antibacterial activity against Beta-hemolytic Streptococcus group A assessed as inhibition of bacterial growth at 0.015 ug/ml by CLSI broth microdilution method; type: functional; procedure, shortened: as §1
Staphylococcus aureus [12] = assay: Antibacterial activity against Methicillin-sensitive Staphylococcus aureus assessed as inhibition of bacterial growth at 0.06 ug/ml by CLSI broth microdilution method; type: functional; parameters: Activity: scale not given: the % may be the effect or the level left
[13] = test system: Streptococcus sp. 'group B'; assay: Antibacterial activity against Beta-hemolytic Streptococcus group B assessed as inhibition of bacterial growth at […] by CLSI broth microdilution method; type: functional
Staphylococcus aureus [14] = assay: Antibacterial activity against Methicillin-sensitive Staphylococcus aureus assessed as inhibition of bacterial growth at 4 ug/ml by CLSI broth microdilution method; type: functional
Enterococcus faecium [15] = assay: Antibacterial activity against Enterococcus faecium assessed as inhibition of bacterial growth at 4 ug/ml by CLSI broth microdilution method; type: functional
[16] = test system: Streptococcus sp. 'group A'; assay: Antibacterial activity against Beta-hemolytic Streptococcus group A assessed as inhibition of bacterial growth at 8 ug/ml by CLSI broth microdilution method; type: functional; procedure, shortened: as §1
[17] = test system: Streptococcus sp. 'group A'; assay: Antibacterial activity against Beta-hemolytic Streptococcus group A assessed as inhibition of bacterial growth at <= 0.008 ug/ml by CLSI broth microdilution method; type: functional; procedure, shortened: as §1
Staphylococcus aureus [18] = assay: Antibacterial activity against Methicillin-sensitive Staphylococcus aureus assessed as inhibition of bacterial growth at 0.03 ug/ml by CLSI broth microdilution method; type: functional; parameters: Activity: scale not given: the % may be the effect or the level left; procedure, shortened: as §2
Staphylococcus aureus [19] = assay: Antibacterial activity against Methicillin-sensitive Staphylococcus aureus assessed as inhibition of bacterial growth at <= 0.008 ug/ml by CLSI broth microdilution method; type: functional; procedure, shortened: as §2
[20] = test system: Streptococcus sp. 'group A'; assay: Antibacterial activity against Beta-hemolytic Streptococcus group A assessed as inhibition of bacterial growth at 0.03 ug/ml by CLSI broth microdilution method; type: functional; procedure, shortened: as §1
Enterococcus faecium [21] = assay: Antibacterial activity against Enterococcus faecium assessed as inhibition of bacterial growth at 0.5 ug/ml by CLSI broth microdilution method; type: functional
Enterococcus faecalis [22] = assay: Antibacterial activity against Enterococcus faecalis assessed as inhibition of bacterial growth at 0.5 ug/ml by CLSI broth microdilution method; type: functional; procedure, shortened: as §1
[23] = test system: Streptococcus sp. 'group B'; assay: Antibacterial activity against Beta-hemolytic Streptococcus group B assessed as inhibition of bacterial growth at <= 0.008 ug/ml by CLSI broth microdilution method; type: functional; procedure, shortened: as §1
Enterococcus faecium [24] = assay: microbe, parasite or virus in culture; conditions: read-out: INH
Staphylococcus aureus [25] = assay: Antibacterial activity against Methicillin-resistant Staphylococcus aureus assessed as resistant isolates by CLSI broth microdilution method; type: functional
Enterococcus faecalis [26] = assay: microbe, parasite or virus in culture; conditions: read-out: INH
Staphylococcus aureus [27] = assay: microbe, parasite or virus in culture; conditions: read-out: INH
Staphylococcus aureus [28] = assay: microbe, parasite or virus in culture; conditions: read-out: INH; remark: listed apart in the source
Staphylococcus aureus [29] = assay: microbe, parasite or virus in culture; conditions: read-out: INH; remark: listed apart in the source
[30] = test system: Streptococcus sp. 'group A'; assay: microbe, parasite or virus in culture; conditions: read-out: INH
Staphylococcus aureus [31] = assay: Antibacterial activity against Methicillin-resistant Staphylococcus aureus assessed as susceptible isolates by CLSI broth microdilution method; type: functional
Staphylococcus aureus [32] = assay: Antibacterial activity against Methicillin-sensitive Staphylococcus aureus assessed as resistant isolates by CLSI broth microdilution method; type: functional
Enterococcus faecium [33] = assay: microbe, parasite or virus in culture; conditions: read-out: INH; remark: listed apart in the source
[34] = test system: Streptococcus sp. 'group A'; assay: microbe, parasite or virus in culture; conditions: read-out: INH; remark: listed apart in the source
[35] = test system: Streptococcus sp. 'group A'; assay: microbe, parasite or virus in culture; conditions: read-out: INH; remark: listed apart in the source
Staphylococcus aureus [36] = assay: microbe, parasite or virus in culture; conditions: read-out: INH; remark: listed apart in the source
[37] = test system: Streptococcus sp. 'group B'; assay: microbe, parasite or virus in culture; conditions: read-out: INH
Enterococcus faecalis [38] = assay: microbe, parasite or virus in culture; conditions: read-out: INH; remark: listed apart in the source
Staphylococcus aureus [39] = assay: microbe, parasite or virus in culture; conditions: read-out: INH; remark: listed apart in the source
Enterococcus faecium [40] = assay: microbe, parasite or virus in culture; conditions: read-out: INH; remark: listed apart in the source
Enterococcus faecalis [41] = assay: microbe, parasite or virus in culture; conditions: read-out: INH; remark: listed apart in the source
[42] = test system: Streptococcus sp. 'group B'; assay: microbe, parasite or virus in culture; conditions: read-out: INH; remark: listed apart in the source
Staphylococcus aureus [43] = assay: Antibacterial activity against Methicillin-sensitive Staphylococcus aureus assessed as susceptible isolates by CLSI broth microdilution method; type: functional
Staphylococcus aureus [44] = assay: microbe, parasite or virus in culture; conditions: read-out: INH; remark: listed apart in the source

## COc1cc(Cc2cnc(N)nc2N)c2c(c1OC)OC(C1CC1)C=C2 (configuration not stated)
[1]
  inhibition at 0.015 µg/mL: 0.5%
Enterococcus faecalis [2]
  inhibition (INH): 100%
[3]
  inhibition at 1 µg/mL: 100%
Enterococcus faecalis [4]
  inhibition at 0.03 µg/mL: 63.9%
[5]
  inhibition at 2 µg/mL: 100%
Enterococcus faecium [6]
  inhibition (INH): 33.7%
Staphylococcus aureus [7]; Staphylococcus aureus
  inhibition at […]: 98.5%
Staphylococcus aureus [8]
  inhibition at 0.03 µg/mL: 12.8%
Enterococcus faecalis [9]
  inhibition at 8 µg/mL: 1.9%
Staphylococcus aureus [10]
  MIC50: 0.06 µg/mL (≈ 0.169 µM)
  MIC90: 0.12 µg/mL (≈ 0.339 µM)
[11]
  inhibition at 0.015 µg/mL: 77.6%
Staphylococcus aureus [12]; Staphylococcus aureus
  inhibition at 0.06 µg/mL: 58.8%
[13]
  inhibition at […]: 55.4%
Staphylococcus aureus [14]
  inhibition at 4 µg/mL: 99.9%
Enterococcus faecium [15]
  inhibition at 4 µg/mL: 74.9%
[16]
  inhibition at 8 µg/mL: 100%
[17]
  inhibition (INH): 30.5%
Staphylococcus aureus [18]; Staphylococcus aureus
  inhibition at 0.03 µg/mL: 6.1%
Staphylococcus aureus [19]
  inhibition (INH): 0.1%
[20]
  inhibition at 0.03 µg/mL: 94.9%
Enterococcus faecium [21]
  inhibition at 0.5 µg/mL: 39.3%
Enterococcus faecalis [22]
  inhibition at 0.5 µg/mL: 70.6%
[23]
  inhibition (INH): 0%

## COc1cc(Cc2cnc(N)nc2N)cc(OC)c1OC [TRIMETHOPRIM]
Enterococcus faecium [24]
  inhibition at 16 µg/mL: 47.2%
Staphylococcus aureus [25]
  Activity: 7.1%
Enterococcus faecalis [26]
  inhibition at 32 µg/mL: 71%
Staphylococcus aureus [27]
  inhibition at 32 µg/mL: 94.1%
Enterococcus faecalis [2]
  inhibition (INH): 100%
Staphylococcus aureus [28]
  inhibition at 64 µg/mL: 98.7%
[3]
  inhibition at 1 µg/mL: 99.5%
Enterococcus faecalis [4]
  inhibition at 0.03 µg/mL: 0.6%
[5]
  inhibition at 2 µg/mL: 100%
Staphylococcus aureus [29]
  inhibition at 16 µg/mL: 98.7%
[30]
  inhibition at 32 µg/mL: 100%
Staphylococcus aureus [31]
  Activity: 92.9%
Staphylococcus aureus [7]
  Activity: 2.4%
Staphylococcus aureus [32]
  Activity: 1.3%
Enterococcus faecium [33]
  inhibition at 32 µg/mL: 55.1%
[34]
  inhibition at 64 µg/mL: 100%
Enterococcus faecalis [9]
  inhibition at 8 µg/mL: 70.6%
[35]
  inhibition at 16 µg/mL: 100%
Staphylococcus aureus [10]
  MIC50: 1 µg/mL (≈ 3.44 µM)
  MIC90: 2 µg/mL (≈ 6.89 µM)
Staphylococcus aureus [12]
  Activity: 0.1%
[13]
  inhibition at […]: 0%
Staphylococcus aureus [36]
  inhibition at 64 µg/mL: 94.6%
Staphylococcus aureus [14]
  inhibition at 4 µg/mL: 98.5%
Enterococcus faecium [15]
  inhibition at 4 µg/mL: 38.9%
[37]
  inhibition at 64 µg/mL: 100%
Enterococcus faecalis [38]
  inhibition at 16 µg/mL: 70.6%
[16]
  inhibition at 8 µg/mL: 100%
Staphylococcus aureus [39]
  inhibition at 16 µg/mL: 93.6%
Staphylococcus aureus [18]
  Activity: 0%
Enterococcus faecium [40]
  inhibition at 64 µg/mL: 60.7%
[20]
  inhibition at 0.03 µg/mL: 0.8%
Enterococcus faecium [21]
  inhibition at 0.5 µg/mL: 37.6%
Enterococcus faecalis [22]
  inhibition at 0.5 µg/mL: 62.9%
Enterococcus faecalis [41]
  inhibition at 64 µg/mL: 72.9%
[42]
  inhibition at 16 µg/mL: 100%
Staphylococcus aureus [43]
  Activity: 98.7%
Staphylococcus aureus [44]
  inhibition at 32 µg/mL: 98.7%
